STAT1 act = STAT1 signaling activation. NIH 3T3 STAT1-luciferase reporter, IFN-gamma, luminescence; 100% = IFN-gamma alone, no compound. hit rate 2.6% among 200,000. activation (% of control), % at 5.5 µM. AID 932;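 active means activation above the screen-wide mean activation plus 3 SD, cut at about 130% in these data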;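 further: raw ratio to IFN-gamma control signal so 100% means no change and 0% no light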
NF-kB expr up = compounds increasing NF-kB expression in human neuronal cells; fold change at 12.5 µM; NF-kB reporter expression; stronger effect = higher value; hit rate 1.6% among 190,000; in the data active means fold change above about 3.3
STAT3 inh = reduces IL-6 driven STAT3 reporter signal; U3A cells, IL-6 STAT3-luciferase reporter, luminescence; host cell line lacks STAT1; inhibition, % at 5.5 µM; hit rate 0.89% among 190,000;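 active means inhibition above the mean inhibition across all screened compounds plus 3 SD, cut at about 44% in these data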;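 further: 0% = DMSO only wells and 100% = 100 µM nifuroxazide control wells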
STAT1 blocker = inhibitors of IFN-gamma induced STAT1 signaling. inhibition, % at 5.5 µM. hit rate 0.35% among 200,000. AID 920. NIH 3T3 STAT1-luciferase reporter, luminescence;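 active means inhibition above a set limit, the mean inhibition across all tested compounds plus 3 SD, cut at about 34% in these data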;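 further: 0% = IFN-gamma with DMSO and 100% = IFN-gamma with 300 µM nifuroxazide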
APP 5'UTR act = APP 5'UTR luciferase reporter activation; SH-SY5Y APP 5'UTR luciferase reporter, luminescence; zero percent = DMSO vehicle wells; activation, % at 2 µM; hit rate 1% among 190,000; AID 1276;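 active means activation above a set limit, based on mean plus 3 SD of controls, cut at about 140% in these data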
STAT3 activator = increases IL-6 driven STAT3 reporter signal; U3A cells, IL-6 STAT3-luciferase reporter, luminescence; 100% = signal with IL-6 EC80 alone; activation (% of control), % at 5.6 µM; hit rate 0.91% among 190,000; AID 871;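 active means activation above the screen-wide mean of compound activation plus 3 SD, cut at about 130% in these data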;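 further: 0% = background luminescence of wells with medium and substrate only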
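System – human U3A cells carrying STAT3-luciferase construct · Probe or stimulus – Interleukin-6, 33 ng/mL · Schedule – compound 1 h, then IL-6 6 h at 37 °C · Signal – luminescence from STAT3-driven luciferase reporter · Evaluation – percent of IL-6-only median luminescence · Benchmarks – IL-6-only high control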
STAT1 activ conf = confirmation of STAT1 signaling activators; shares compounds with STAT1 act; NIH 3T3 STAT1-luciferase reporter, IFN-gamma potentiation, luminescence; 100% = IFN-gamma EC80 alone, no compound; activation (% of control), % at 5.7 µM; hit rate 97% among 1,200;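 active means activation above a set limit carried over from the earlier primary STAT1 screen, cut at about 140% in these data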;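 further: simple ratio to median IFN-gamma plus DMSO wells so 0% means no light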
NFkB act STAT1ct = NF-kappaB activation in STAT1 activator counter-screen. shares compounds with STAT1 act. HEK293T NF-kB luciferase reporter, TNF-alpha stimulated, luminescence; 100% = TNF-alpha with vehicle only. activation (% of control), % at 5.7 µM. hit rate 43% among 1,200. AID 1306;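 active means activation above the mean of solvent-only control wells plus 3 SD, set per campaign, cut at about 130% in these data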;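 further: TNF-alpha given at a submaximal dose yielding about 80% of full reporter signal; values are well signal over median control so 100% means no change and 0% no light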
STAT3 act STAT1c = human STAT3 activation in STAT1 activator counter-screen. hit rate 46% among 1,200. shares compounds with STAT1 act. U3A cells STAT3-luciferase reporter, IL-6, luminescence; cells lack STAT1; 100 = IL-6 alone, no compound effect. activation (% of control), % at 5.7 µM;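 active means activation above the solvent-only control well mean plus 3 SD, set per plate batch, cut at about 110% in these data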;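 further: 0% = no luminescence and 100% = median IL-6 plus DMSO wells; higher means more STAT3 reporter activation so hits are non-selective activators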
* = called active by the depositor. Sampled rows, rich in hits. Any-hit rate of the full collection: about 5.1%.

`CC(C)CC(=O)Nc1ccc2nn(-c3ccccc3)nc2c1` gave STAT1 act 177*, NF-kB expr up 6.3*, STAT3 inh 13, STAT1 blocker -87, APP 5'UTR act 179*, STAT3 activator 93, STAT1 activ conf 224*, NFkB act STAT1ct 149* and STAT3 act STAT1c 109.
`O=C(O)CC/C(=N/NC(=O)c1cccs1)c1ccccc1` gave STAT1 act 157*, NF-kB expr up 2.3, STAT3 inh 20, STAT1 blocker -64, APP 5'UTR act 92, STAT3 activator 86, STAT1 activ conf 134*, NFkB act STAT1ct 112 and STAT3 act STAT1c 102.
`Cc1ccc(N(C(=O)Cn2nnc(-c3ccc(F)cc3)n2)C(CC(C)C)C(=O)NCC2CCCO2)cc1` (stereo not drawn) gave STAT1 act 95, NF-kB expr up 0.66, STAT3 inh 10, STAT1 blocker 5, APP 5'UTR act -25 and STAT3 activator 97.
`Cc1ccc(C(=O)NNC(=O)c2ccc3ncccc3c2)cc1` gave STAT1 act 97, NF-kB expr up 0.99, STAT3 inh 10, STAT1 blocker 3, APP 5'UTR act 33 and STAT3 activator 97.
`CCc1ccc(/C=C(\Cl)c2nc3cc(Cl)ccc3c(=O)[nH]2)cc1` gave STAT1 act 95, NF-kB expr up 1.2, STAT3 inh 0, STAT1 blocker 6, APP 5'UTR act -5 and STAT3 activator 101.
Screening CC(/C=N/Nc1nc2ccccc2[nH]1)=C\c1ccccc1 returned STAT1 act 192*, NF-kB expr up 8.6*, STAT3 inh 14, STAT1 blocker -101, APP 5'UTR act 172*, STAT3 activator 84, STAT1 activ conf 246*, NFkB act STAT1ct 139* and STAT3 act STAT1c 114*.
`CN(C)S(=O)(=O)N1CCCC(C(=O)c2ccc(-c3ccccc3)cc2)C1` (stereo not drawn) gave STAT1 act 94, NF-kB expr up 1, STAT3 inh 10, STAT1 blocker 4, APP 5'UTR act 18 and STAT3 activator 97.
For O=C(O)c1ccc(/C=N/Nc2ccc(C(F)(F)F)cn2)cc1 the results were STAT1 act 155*, NF-kB expr up 3.9*, STAT3 inh 5, STAT1 blocker -59, APP 5'UTR act 138*, STAT3 activator 102, STAT1 activ conf 210*, NFkB act STAT1ct 129 and STAT3 act STAT1c 124*.
For O=C(Nc1ccc2c(c1)OCO2)C1CCCN1C(=O)OCc1ccccc1 (stereo not drawn) the results were STAT1 act 106, NF-kB expr up 1.3, STAT3 inh 0, STAT1 blocker -5, APP 5'UTR act -15 and STAT3 activator 106.
For Cc1ccc(N2C(=O)c3cccc4c(C(=O)O)ccc(c34)C2=O)cc1 the results were STAT1 act 105, NF-kB expr up 1.3, STAT3 inh 13, STAT1 blocker -5, APP 5'UTR act 12 and STAT3 activator 96.
Screening CS(=O)(=O)N1CCC(Oc2ccccc2C(=O)N2CCN(CC3CC3)CC2)CC1 returned STAT1 act 102, NF-kB expr up 1.1, STAT3 inh 8, STAT1 blocker -3, APP 5'UTR act -3 and STAT3 activator 98.
For COc1ccccc1/C=C/C(=O)Nc1ccc2c(c1)OCCO2 the results were STAT1 act 179*, NF-kB expr up 8.4*, STAT3 inh 4, STAT1 blocker -89, APP 5'UTR act 134, STAT3 activator 96, STAT1 activ conf 238*, NFkB act STAT1ct 124 and STAT3 act STAT1c 105.
`C=CCn1c(C)cc(C(=O)CSc2nc3ccccc3o2)c1C` gave STAT1 act 160*, NF-kB expr up 2.2, STAT3 inh 32, STAT1 blocker -65, APP 5'UTR act 107, STAT3 activator 75, STAT1 activ conf 215*, NFkB act STAT1ct 120 and STAT3 act STAT1c 103.
Screening COc1ccc(OC)c(/C=C/C(=O)Nc2ccc3c(c2)CCC3)c1 returned STAT1 act 106, NF-kB expr up 1.1, STAT3 inh 1, STAT1 blocker -7, APP 5'UTR act 8 and STAT3 activator 96.
`O=C(c1cc2c(s1)CCCC2)N1CCN(c2ccccc2)CC1` gave STAT1 act 106, NF-kB expr up 1.3, STAT3 inh 12, STAT1 blocker -8, APP 5'UTR act 15 and STAT3 activator 99.
Screening O=C(COC(=O)CCC(NC(=O)OCc1ccccc1)C(=O)OCC(=O)Nc1ccccc1)Nc1ccccc1 (stereo not drawn) returned STAT1 act 99, NF-kB expr up 0.98, STAT3 inh -6, STAT1 blocker 1, APP 5'UTR act -14 and STAT3 activator 108.
CCc1ccccc1NC(=O)c1cnc2n(c1=O)CCS2 was read as STAT1 act 112, NF-kB expr up 1.6, STAT3 inh 13, STAT1 blocker -13, APP 5'UTR act 5 and STAT3 activator 93.
Screening O=C(CCc1nnc(C2CCCCC2)o1)N1CCN(c2ccccc2F)CC1 returned STAT1 act 163*, NF-kB expr up 2.6, STAT3 inh -13, STAT1 blocker -73, APP 5'UTR act 85, STAT3 activator 116, STAT1 activ conf 172*, NFkB act STAT1ct 137* and STAT3 act STAT1c 117*.
`CCc1ccc(C2=NN(C(C)=O)C(c3ccco3)C2)cc1` (stereo not drawn) gave STAT1 act 160*, NF-kB expr up 4.7*, STAT3 inh -4, STAT1 blocker -69, APP 5'UTR act 144*, STAT3 activator 107, STAT1 activ conf 178*, NFkB act STAT1ct 133 and STAT3 act STAT1c 123*.
For Cc1cc(C)cc(NC(=O)c2ccc(CSc3nnc(C)s3)cc2)c1 the results were STAT1 act 98, NF-kB expr up 1.4, STAT3 inh 9, STAT1 blocker 2, APP 5'UTR act 12 and STAT3 activator 94.
N/C(Cc1cccc2ccccc12)=N\OC(=O)c1cccs1 was read as STAT1 act 101, NF-kB expr up 0.99, STAT3 inh -10, STAT1 blocker -1, APP 5'UTR act 10 and STAT3 activator 110.
`Cc1ccc(NC(=O)c2ccc(OC(=O)COc3cccc(Cl)c3)cc2)cc1` gave STAT1 act 154*, NF-kB expr up 1.6, STAT3 inh -18, STAT1 blocker -60, APP 5'UTR act 111, STAT3 activator 112, STAT1 activ conf 170*, NFkB act STAT1ct 129 and STAT3 act STAT1c 111*.

Bioassay records from PubChem.
